Laboratory results reported in publication PMC4942345 (Organic & biomolecular chemistry, 2016).
Where a SMILES comes first, the peptide text is derived from it. [ ]: non-standard residue; d: D form. The star is where a group is joined. Benzoyl(4-SO2NH2) = NS(=O)(=O)c1ccc(C(=O)*)cc1

Legend:
[1] = target: T1, hCAII (Homo sapiens, UniProt P00918); test: Esterase activity inhibition; assay type: biochemical; conditions: from IC50 values
In short: (§1)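 Commercial human CA isozyme at 0.2 μM was run with the inhibitor-peptide conjugate as blocker. The substrate was 50 μM 4-nitrophenyl acetate in Tris buffer (9 mM Tris-HCl, 81 mM NaCl, 10% v/v acetonitrile, 1% v/v DMSO). Nitrophenol formation was followed by absorbance at 400 nm. Each run was done at least in triplicate.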

[2] = target: T1, hCAII; assay type: binding; conditions: fluorescence visualization of SDS gel, Fig. 3b and 3c
In short: (§2)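 Excess biotinylated conjugate was loaded onto streptavidin agarose in PBS for 2 h, then washed 3-4 times with PBS and 0.05% PBST. The resin was incubated overnight at 4 °C with hCAII and hCAI, added separately or as a mixture, then washed. It was boiled 10 min at 99 °C in SDS loading buffer with reducing agent and run on SDS-PAGE.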

[3] = test system: mixture of hCAIX, hCAXII, hCAVB and hCAII; test: Pull-down experiment with a mixture of CA isozymes, SDS-PAGE; assay type: binding, human; conditions: [CA] = 1.00 μM, Fig. 4
[4] = target: T2, hCAI (Homo sapiens, UniProt P00915); test: Esterase activity inhibition; assay type: biochemical
T2 sequence (P00915 whole entry): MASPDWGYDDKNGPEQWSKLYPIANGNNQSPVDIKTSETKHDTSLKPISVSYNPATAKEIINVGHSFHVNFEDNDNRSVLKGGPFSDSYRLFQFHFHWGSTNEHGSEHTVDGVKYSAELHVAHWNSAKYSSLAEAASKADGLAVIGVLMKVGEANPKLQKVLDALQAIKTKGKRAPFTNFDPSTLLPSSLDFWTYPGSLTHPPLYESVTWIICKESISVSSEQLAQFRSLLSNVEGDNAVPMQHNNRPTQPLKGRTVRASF
In short: as §1

[5] = target: T2, hCAI; assay type: binding
In short: as §2

Structure (SMILES)	increase of inhibitory activity against hCAII compared to 4-ABS [1]	pull-down with mixture of ZW700-hCAII and CY3-hCAI: binding to hCAII [2]	pull-down with mixture of CA isozymes: isozyme captured [3]	increase of inhibitory activity against hCAI compared to 4-ABS ([4]; from IC50 values, esterase activity) [fold]	specificity in terms of enzymatic inhibitory activity (IC50) ([4]; hCAI versus hCAII and hCAIX)	pull-down, enzymes tested separately: capturing ability for hCAI ([5]; [hCA] = 0.57 μM, Fig. 3a, compared with 1, 2 and 7)	pull-down with mixture of ZW700-hCAII and CY3-hCAI: binding to hCAI ([5]; fluorescence visualization of SDS gel, Fig. 3b and 3c)
CC(C)C[C@@H](NC(=O)[C@@H](CC(=O)O)NC(=O)c1ccc(S(N)(=O)=O)cc1)C(=O)N[C@H](CC(=O)O)C(=O)N[C@H](CC(=O)O)C(=O)N[C@H](Cc1c[nH]c2ccccc12)C(N)=O [Compound 7, 4-CBS-dlddw] ({Benzoyl(4-SO2NH2)}-[dD][dL][dD][dD][dW]-NH2)	ca. 17 fold	significantly increased binding selectively to hCAII	selective capturing of hCAII				
CC(C)C[C@@H](NC(=O)[C@H](NC(=O)[C@@H](CC(=O)O)NC(=O)[C@H](NC(=O)[C@@H](CC(=O)O)NC(=O)c1ccc(S(N)(=O)=O)cc1)C(C)C)C(C)C)C(N)=O [Compound 9, 4-CBS-dvdvl] ({Benzoyl(4-SO2NH2)}-[dD][dV][dD][dV][dL]-NH2)	2.6 fold	binds strongly	selective capturing of hCAII	30	good specificity for hCAI	greatest capturing ability for hCAI	binds strongly
